Test results taken from ChEMBL document CHEMBL1125740, “Heterocyclic quinones. 17. A new in vivo active antineoplastic drug: 6,7-bis(1-aziridinyl)-4-[[3-(N,N-dimethylamino)propyl]amino]-5,8- quinazolinedione” (J Med Chem, 1991).
Values joined by “and” are separate entries in the source; they are usually repeats but may differ in a detail not shown here. Equal entries are not always repeated.

Experiments:
[1] = test system: P388; assay: Compound was evaluated in vivo for antitumor activity after intraperitoneal administration against P388/L-PAM(14) for % increase in life span at an optimal dose of 0.5 mg/kg/injection at 1,4,7,11 day schedule.; format: functional; conditions: Mus musculus, P388, ip
[2] = test system: P388; assay: Compound was evaluated in vivo for antitumor activity after intraperitoneal administration against P388/L-PAM(14) for % increase in life span at an optimal dose of 0.4 mg/kg/injection at 1,2,3,4 day schedule.; format: functional; conditions: Mus musculus, P388, ip
[3] = test system: P388; assay: Compound was evaluated in vivo for antitumor activity after intraperitoneal administration against P388/L-PAM(14) for median day of death at an optimal dose of 0.25 mg/kg/injection at 1,4,7,11 day schedule.; format: functional, Mus musculus
[4] = test system: P388; assay: Compound was evaluated in vivo for antitumor activity after intraperitoneal administration against P388 (1313) for median day of death at an optimal dose of 1 mg/kg/injection; format: functional, Mus musculus
[5] = test system: P388; assay: Compound was evaluated in vivo for antitumor activity after intraperitoneal administration against P388 (1313) for median day of death at an optimal dose of 0.5 mg/kg/injection; format: functional, Mus musculus
[6] = test system: L1210; assay: Compound was evaluated in vivo for antitumor activity after intraperitoneal administration against L1210(935) for tumor free survivors at an optimal dose of 0.5 mg/kg/injection at 1 day schedule.; format: functional, Mus musculus
Summary of the method: (§1)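 L1210 leukemia, maintained in DBA/2 mice, was given ip as 10⁵ cells on day 0 to F1 hybrid or strain-of-origin mice over 18 g, in groups of 8. Dosing was ip from day 1, and mortality was checked daily. Median day of death counts dying mice only. %ILS = 100×(treated − control median day of death)/control median. Tumor-free survivors were counted on day 60. Weight change is g/mouse at nadir.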

[7] = Compound was evaluated in vivo for antitumor activity against mammary adenocarcinoma 16/C after injecting the compound intravenously for percent T/C; format: functional, Mus musculus
Summary of the method: (§2)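 30-60 mg tumor fragments implanted sc by trocar on day 0 into C57Bl/6-derived hosts (B16) or C3H/He-derived hosts (16/C). Drug given iv on days 6, 9 and 13 (B16) or 6, 9 and 12 (16/C), 10 mice per group. Tumors measured by caliper. T/C % taken from median tumor burden of treated vs control groups on day 15 (B16) or day 14 (16/C). Body weight change per mouse recorded at nadir.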

[8] = test system: P388; assay: Compound was evaluated in vivo for antitumor activity after intraperitoneal administration against P388/L-PAM(14) for % increase in life span at an optimal dose of 1 mg/kg/injection; format: functional; conditions: Mus musculus, P388, ip
[9] = test system: P388; assay: Compound was evaluated in vivo for antitumor activity after intraperitoneal administration against P388 (1313) for change in body weight at an optimal dose of 1 mg/kg/injection; format: functional, Mus musculus
[10] = Compound was evaluated in vivo for antitumor activity against mammary adenocarcinoma 16/C after injecting the compound intravenously for optimal dose; format: functional, Mus musculus; summary of the method: as §2
[11] = test system: P388; assay: Compound was evaluated in vivo for antitumor activity after intraperitoneal administration against P388 (1313) for tumor free survivors at an optimal dose of 1 mg/kg/injection on day 60; format: functional, Mus musculus
[12] = test system: P388; assay: Compound was evaluated in vivo for antitumor activity after intraperitoneal administration against P388/L-PAM(14) for % increase in life span at an optimal dose of 0.2 mg/kg/injection at 1,2,3,4 day schedule.; format: functional; conditions: Mus musculus, P388, ip
[13] = test system: L1210; assay: Compound was evaluated in vivo for antitumor activity after intraperitoneal administration against L1210(935) for tumor free survivors at an optimal dose of 0.25 mg/kg/injection at 1,4,7,11 day schedule.; format: functional, Mus musculus; summary of the method: as §1
[14] = test system: L1210; assay: Compound was evaluated in vivo for antitumor activity after intraperitoneal administration against L1210(935) for mortality range at an optimal dose of 0.4 mg/kg/injection at 1-4 day schedule.; format: functional, Mus musculus; summary of the method: as §1
[15] = Compound was evaluated in vivo for antitumor activity against colon adenocarcinoma 38 after injecting the compound intravenously for percent T/C (value in parentheses indicates the day of evaluation); format: functional, Mus musculus
[16] = test system: P388; assay: Compound was evaluated in vivo for antitumor activity after intraperitoneal administration against P388/L-PAM(14) for change in body weight at an optimal dose of 0.4 mg/kg/injection at 1,2,3,4 day schedule.; format: functional, Mus musculus
[17] = Compound was evaluated in vivo for antitumor activity against colon adenocarcinoma 38 after injecting the compound intravenously for toxicity related death.; format: functional, Mus musculus
[18] = test system: L1210; assay: Compound was evaluated in vivo for antitumor activity after intraperitoneal administration against L1210(935) for tumor free survivors at an optimal dose of 0.5 mg/kg/injection at 1,4,7,11 day schedule.; format: functional, Mus musculus; summary of the method: as §1
[19] = test system: P388; assay: Compound was evaluated in vivo for antitumor activity after intraperitoneal administration against P388/L-PAM(14) for median day of death at an optimal dose of 0.5 mg/kg/injection at one day schedule.; format: functional, Mus musculus
[20] = test system: P388; assay: Compound was evaluated in vivo for antitumor activity after intraperitoneal administration against P388/L-PAM(14) for change in body weight at an optimal dose of 0.2 mg/kg/injection at 1,2,3,4 day schedule.; format: functional, Mus musculus
[21] = test system: P388; assay: Compound was evaluated in vivo for antitumor activity after intraperitoneal administration against P388 (1313) for change in body weight at an optimal dose of 0.4 mg/kg/injection; format: functional, Mus musculus
[22] = test system: B16; assay: Compound was evaluated in vivo for antitumor activity against B16 melanoma after injecting the compound intravenously for total dose.; format: functional, Mus musculus; summary of the method: as §2
[23] = test system: L1210; assay: Compound was evaluated in vivo for antitumor activity after intraperitoneal administration against L1210(935) for mortality range at an optimal dose of 0.125 mg/kg/injection at 1,4,7,11day schedule.; format: functional, Mus musculus; summary of the method: as §1
[24] = test system: P388; assay: Compound was evaluated in vivo for antitumor activity after intraperitoneal administration against P388/L-PAM(14) for total dose at an optimal dose of 0.1 mg/kg/injection at 1,2,3,4 day schedule.; format: functional, Mus musculus
[25] = Compound was evaluated in vivo for antitumor activity against Lewis Lung cercinoma after injecting the compound intravenously for percent T/C (value in parentheses indicates the day of evaluation); format: functional, Mus musculus
[26] = Compound was evaluated in vivo for antitumor activity against colon adenocarcinoma 38 after injecting the compound intravenously for median tumor burden; format: functional, Mus musculus
[27] = test system: P388; assay: Compound was evaluated in vivo for antitumor activity after intraperitoneal administration against P388 (1313) for total dose at an optimal dose of 0.4 mg/kg/injection; format: functional, Mus musculus

SMILES: CN(C)CCCNc1ncnc2c1C(=O)C(N1CC1)=C(N1CC1)C2=O
- ILS at 0.5 mg/kg [1]: 61%
- ILS at 0.4 mg/kg [2]: 43%
- Median day of death [3]: 16.5
- Median day of death [4]: 19
- Median day of death [5]: 25
- Survivors [6]: 0
- T/C [7]: 48% and 68%
- ILS at 1 mg/kg [8]: 36%
- Change in body weight [9]: -0.5
- Optimal dose [10]: 0.4 mg/kg and 0.2 mg/kg
- Survivors [11]: 0
- ILS at 0.2 mg/kg [12]: 36%
- Survivors [13]: 0
- Mortality [14]: 20 days
- T/C [15]: 102%
- g/mouse [16]: 0.9
- Toxicity [17]: 0
- Survivors [18]: 1
- Median day of death [19]: 18
- Change of weight [20]: 1.7 g mouse-1
- Change in body weight [21]: -0.9 g mouse-1
- Total dose [22]: 0.6 mg/kg
- Mortality [23]: 14 days
- Total dose [24]: 0.4 mg/kg
- T/C [25]: 81%
- Tumor burden [26]: 416
- Optimal dose [27]: 1.6 mg/kg
